Compound activity as filed in PubChem.
Rce1 inh – yeast Ras-converting enzyme inhibition; Q03530; yeast membranes, quenched prenylated peptide cleavage fluorescence; 0.27% of 290,000 active; calls only;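 active = fall in fluorescence gain of 50% or more versus controls, with final raw signal at or below 3038400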;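 note: plate controls were neutral control wells for no effect and wells lacking membranes for full effect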
TAAR1 antagonist – human TAAR1 antagonism. Q96RJ0. CHO RD-HGA16 TAAR1, Fluo-8 calcium fluorescence, antagonist. inhibition, % at 3 µM. 1.5% of 360,000 active;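 active = inhibition above a per-plate cutoff, the mean inhibition of test compounds on that plate plus 3 SD, cut at about 49% in these data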;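 note: 0% = DMSO plus EC80 beta-PEA response and 100% = DMSO alone without agonist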
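test system = CHO RD-HGA16 cells bearing hTAAR1 | replication = singlicate | controls = DMSO-only wells and EC80 β-PEA-stimulated wells | reagent = EC80 β-phenethylamine stimulus | read-out basis = percent inhibition of PEA-evoked calcium signal, max/basal emission ratio | schedule = seeding 17-24 h prior, 75-min 37 °C, 30-min RT dye loading | signal = kinetic Fluo-8 calcium fluorescence measurement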
VLA-4 inh – inhibition in a human VLA-4 binding assay; AID 2557; VLA-4 expressing cells, ligand binding flow cytometry; inhibition, % (about 7 µM as worked out from the volumes in the protocol); P13612; 0.2% of 330,000 active; in the data active = inhibition above about 50%
Target sequence (P13612 whole entry, looked up): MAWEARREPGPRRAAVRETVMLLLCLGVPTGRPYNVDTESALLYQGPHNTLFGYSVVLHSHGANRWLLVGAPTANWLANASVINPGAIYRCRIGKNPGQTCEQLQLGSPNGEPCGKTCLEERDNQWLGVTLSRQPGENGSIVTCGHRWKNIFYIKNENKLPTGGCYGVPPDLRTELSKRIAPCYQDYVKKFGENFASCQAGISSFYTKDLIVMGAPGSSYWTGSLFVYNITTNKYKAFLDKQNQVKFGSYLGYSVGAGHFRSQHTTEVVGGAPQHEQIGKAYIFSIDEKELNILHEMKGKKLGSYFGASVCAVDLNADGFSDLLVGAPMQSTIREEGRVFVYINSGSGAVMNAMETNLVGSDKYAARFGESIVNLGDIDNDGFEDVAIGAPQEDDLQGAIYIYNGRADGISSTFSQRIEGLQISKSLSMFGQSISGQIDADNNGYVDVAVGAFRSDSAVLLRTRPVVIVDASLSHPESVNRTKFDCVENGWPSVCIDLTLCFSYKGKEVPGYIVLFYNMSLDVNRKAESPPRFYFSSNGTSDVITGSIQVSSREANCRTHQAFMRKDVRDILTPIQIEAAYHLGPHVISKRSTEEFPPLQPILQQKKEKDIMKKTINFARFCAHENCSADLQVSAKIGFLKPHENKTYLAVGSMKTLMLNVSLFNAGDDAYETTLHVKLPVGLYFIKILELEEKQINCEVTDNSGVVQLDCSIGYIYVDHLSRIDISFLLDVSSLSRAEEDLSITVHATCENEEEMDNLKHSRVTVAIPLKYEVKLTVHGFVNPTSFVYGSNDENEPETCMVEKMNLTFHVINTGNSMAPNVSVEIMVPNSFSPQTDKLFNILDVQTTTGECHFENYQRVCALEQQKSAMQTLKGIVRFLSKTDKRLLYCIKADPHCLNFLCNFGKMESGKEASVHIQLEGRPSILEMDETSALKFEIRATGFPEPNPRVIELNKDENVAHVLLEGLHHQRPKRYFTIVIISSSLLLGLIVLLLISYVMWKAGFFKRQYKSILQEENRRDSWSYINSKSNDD
Platelet DG rel – modulates dense granule release in human platelets; inhibition, %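 (compounds screened at 7.5 µM in platelet-rich plasma)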; AID 1663; 0.22% of 300,000 active; human platelet-rich plasma, SFLLRN dense granule ATP release, luminescence;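 active = mean replicate score, as percent of positive control, at or above 50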
TAAR1 agonist – agonists of human TAAR1; activation, % at 3 µM; AID 624467; 0.99% of 360,000 active; CHO RD-HGA16 TAAR1, Fluo-8 calcium fluorescence; vehicle wells 0%, saturating PEA agonist 100%;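 active = activation above the mean activation of all test compounds in the run plus 3 SD, cut at about 38% in these data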
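Signal – calcium-sensitive Fluo-8 signal, excitation 470-495, emission 515-575 nm · System – RD-HGA16 (CHO) cells co-expressing Gα16 and hTAAR1 · Incubation – 17-24 h seeding, 75 min 37 °C dye, 30 min RT · Compound dosing – 3 µM single concentration · Repeats – no replicates (n 1)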
* marks the source's active call; other numbers are inactive results; i = inactive; ? = inconclusive; · = not tested or not shown; + = active, no number. An excerpt weighted towards active compounds, which were near 2.6% of everything screened.

SMILES	Rce1 inh	TAAR1 antagonist	VLA-4 inh	Platelet DG rel	TAAR1 agonist
O=C(Nc1ccc([N+](=O)[O-])cc1)C1CC1(c1ccccc1)c1ccccc1 (centres undefined)	i	54*	8	14	1
Cc1ccc(CSc2nnc(-c3ccc4c(c3)OCO4)o2)cc1	i	7	13	-2	7
CS(=O)(=O)c1cccc(C(=O)N(CCc2ccccc2)Cc2cccs2)c1	i	-12	11	-41	38*
CSCCC(NS(=O)(=O)c1ccc(C)cc1)C(=O)N1CCCCCCC1 (centres undefined)	·	-5	-5	·	1
COc1ccc(CNC(=O)c2oc3ccc(S(=O)(=O)N4CCOCC4)cc3c2C)cc1	i	51*	-5	-4	29
CCN=C1SC(C(=O)Nc2ccc(OC)cc2)CC(=O)N1CC (centres undefined)	i	55*	5	-4	24
COc1ccc(C(c2sc3nc(C)nn3c2O)N2CCCCC2)cc1 (centres undefined)	i	-18	-16	59*	0
O=C(c1ccccc1)c1ccc2cc(O)ccc2c1	i	31	27	71*	6
CC1CCc2c(sc3ncnc(SCC(=O)N(C)C4CCS(=O)(=O)C4)c23)C1 (centres undefined)	·	4	2	·	9
COc1cccc(C(=O)OCn2nnc3ccccc3c2=O)c1OC	i	-15	0	3	4
O=C(COc1ccccc1Cl)Nc1ccc2[nH]c(=O)[nH]c2c1	·	-17	·	·	2
Cc1nc2cc(-c3ccccc3)sc2c(=O)n1N	i	5	12	90*	1
C=CCn1c(N2CCCCCC2)nc2c1c(=O)n(C)c(=O)n2C	+	·	16	-1	·
COc1ccc(/C=C2/C(=O)ON=C2C)cc1Cl	i	-9	15	12	2
Cc1ccc(NC(=O)c2nc[nH]c2C(=O)NCCCCNC(=O)c2[nH]cnc2C(=O)Nc2ccc(C)cc2)cc1	·	60*	4	·	18
COc1ccc2c(c1OC)C(=O)N1c3ccccc3C(=O)N(c3ccccc3F)C21 (centres undefined)	i	66*	-3	0	18
COc1ccc(NC(=O)c2cn3c(nc4ccccc43)c(C#N)c2C)cc1	+	-10	7	1	0
O=C(Nc1ccc(NC(=O)c2ccco2)cc1)c1ccco1	i	-14	0	16	2
c1csc(CNc2nc(NCC3CCCCC3)c3sccc3n2)c1	·	61*	·	·	43*
O=C1CN(C(=O)CSc2ccc(-c3ccc(F)cc3)nn2)c2ccccc2N1	·	9	3	0	-3
CC1=CC2C3C(=O)N(c4ccccc4)C(=O)C3C1C(=O)C2(O)C(C)C (centres undefined)	·	-22	·	·	1
O=C(Nc1ccccc1)c1nc[nH]c1C(=O)NCCCCNC(=O)c1[nH]cnc1C(=O)Nc1ccccc1	·	57*	-58	·	21
NC(=O)c1ccc(-n2nnnc2SCC(=O)Nc2ccccc2F)cc1	i	8	3	6	2
O=C(N[C@H](C(=O)N1CCC[C@H]1C(=O)NCCc1ccccc1Cl)C1CCCCC1)c1ccc(Cl)c(Cl)c1	·	-1	·	·	4
CCOC(=O)c1c(C)[nH]c(C)c1C(=O)CSc1nc2ccccc2n1CCC#N	i	14	9	20	0
SMILES	Rce1 inh	TAAR1 antagonist	VLA-4 inh	Platelet DG rel	TAAR1 agonist
CCOC(=O)CC1C(=O)NCCN1C(=O)c1cc2c(=O)n3ccccc3nc2s1 (centres undefined)	?	·	8	4	·
C=CCNc1ncnc2c1ncn2[C@H]1CN(Cc2cc(OC)c(OC)c(OC)c2)C[C@@H](CO)O1	·	-20	·	·	1
CCOC(=O)NC(NCC(O)c1ccccc1)(C(F)(F)F)C(F)(F)F (centres undefined)	i	56*	24	-22	67*
NNC(=O)c1cc(-c2cccs2)nc2ccccc12	·	-17	5	-4	-2
Clc1ccc(N=c2ssnc2Cl)cc1	i	18	0	1	46*
O=C1CCCN1c1ccc(S(=O)(=O)NCc2ccc(F)cc2)cc1	i	7	8	21	2
COCCN1C(=O)/C(=C/c2ccc(Oc3ccc([N+](=O)[O-])cn3)c(OC)c2)SC1=Nc1ccccc1	+	-2	37	1	3
